Experimental data collected from several papers.
Each line is one published result; the experiments were not run side by side.
Target: Tyrosine-protein kinase Lyn (LYN, Homo sapiens, UniProt P07948)

| SMILES | test | conditions | remaining binding [%] |
| --- | --- | --- | --- |
| COc1cnc(Nc2cccc(S(N)(=O)=O)c2)nc1N1CCN(c2ccccc2)CC1 | binding, competition with immobilised ligand | 1 µM | 92 |
| N[C@H]1CCN(c2nccc(-c3cnn4ncccc34)n2)C1 | binding | 1 µM | 99 |
| O=C(c1ccc(Nc2nccc(-c3cc4ccccc4s3)n2)cc1)N1CCC(N2CCCC2)CC1 | binding, competition with immobilised ligand | 1 µM | 97 |
| CN(C)C(=O)Cn1cc(-c2nc([C@@](C)(c3ccc(-c4cnc(N)nc4)cc3)C3CC3)no2)cn1 | cell-free assay, competition with immobilised ligand | 1 µM | 87 |
| CN(CCCC(F)(F)F)c1nccc(-c2cnn3ncccc23)n1 | binding | 1 µM | 86 |
| CCC(=O)N[C@@H]1CC[C@H](C(=O)N(C)c2ccc(-c3nc4ccccc4o3)cc2)C1 | cell-free assay, competition with immobilised ligand | 1 µM | 92 |
| CNC(=O)[C@@H]1CC[C@@H](n2c(-c3ccc4cnccc4c3)nc3ccc(C(=O)NCc4cccc(C(N)=O)c4)cc32)C1 | binding, competition with immobilised ligand | 1 µM | 95 |
| O=C(NCC1CCOCC1)c1n[nH]cc1NC(=O)c1c(F)cccc1F | binding, competition with immobilised ligand | 1 µM | 92 |
| C=CC(=O)N1CCC(C(=O)NCC(=O)N2CCN(c3nc(-c4cnc(N)nc4C(F)F)nc(N4CCOCC4)n3)CC2)CC1 | binding, competition with immobilised ligand | 1 µM | 100 |
| Cc1cnn2ncc(-c3ccnc(N(C)C)n3)c2c1 | binding | 1 µM | 92 |
| O=C(NCCCN1CCOCC1)c1ccc(Nc2ncc(Cl)c(-c3ccc(Cl)s3)n2)cc1 | binding, competition with immobilised ligand | 1 µM | 87 |
| CC1=C(C#N)C(c2ccc3c(c2)c(NC(=O)c2ccccc2C)nn3C)C(C#N)=C(C)N1 | cell-free assay, competition with immobilised ligand | 1 µM | 89 |
| CN(C)c1ncc(F)c(-c2cnn3ncccc23)n1 | binding | 1 µM | 100 |
| Cc1ccc(-n2nc(C(C)(C)C)cc2NC(=O)Nc2ccc(-n3c(N)c(C(N)=O)c4nc5ccc(NCCCN)cc5nc43)cc2)cc1 | cell-free assay, competition with immobilised ligand | 1 µM | 0.5 |
| COc1ccnn2ncc(-c3ccnc(N(C)C)n3)c12 | binding | 1 µM | 100 |
| CCS(=O)(=O)c1cc2cc(C[C@@](O)(CC(C)(C)c3ccc(F)cc3C(N)=O)C(F)(F)F)[nH]c2cn1 | cell-free assay, competition with immobilised ligand | 1 µM | 100 |
| C[C@@H]1CCN(c2nccc(-c3cnn4ncccc34)n2)C1 | binding | 1 µM | 93 |
| CNC(=O)Nc1ccc2c(c1)[C@@]1(CC2)OC(=O)N(CC(=O)N(Cc2ccc(F)cc2)[C@@H](C)C(F)(F)F)C1=O | cell-free assay, competition with immobilised ligand | 1 µM | 100 |
| CN(C)c1nccc(-c2cnn3ncccc23)n1 | binding | 1 µM | 83 |
| COc1ncc2cc3ccccc3nc2c1C#N | cell-free assay, competition with immobilised ligand | 5 µM | 94 |
| Nc1cnc(N2CCc3cc(S(=O)(=O)Nc4c(F)cc(Cl)cc4F)cc(N4CCCC4=O)c32)nc1 | cell-free assay, competition with immobilised ligand | 1 µM | 88 |
| Cc1cnc(Nc2ccc(C(=O)N3CCC(N4CCCC4)CC3)cc2)nc1-c1cc2ccccc2s1 | binding, competition with immobilised ligand | 1 µM | 78 |
| O=C(NCc1ncc(C(F)(F)F)cc1Cl)c1ccc2c(c1)C1(CCS(=O)(=O)CC1)[C@H](C1CC1)N2S(=O)(=O)c1ccc(F)cc1 | cell-free assay, competition with immobilised ligand | 1 µM | 100 |
| c1cncc(-c2cccc(Nc3nccc(NC4CCCCC4)n3)c2)c1 | binding, competition with immobilised ligand | 10 µM | 48 |
